# Measured values taken from ChEMBL document CHEMBL4406794, “N-(7-Cyano-6-(4-fluoro-3-(2-(3-(trifluoromethyl)phenyl)acetamido)phenoxy)benzo[d]thiazol-2-yl)cyclopropanecarboxamide (TAK-632) Analogues as Novel Necroptosis Inhibitors by Targeting Receptor-Interacting Protein Kinase 3 (RIPK3): Synthesis, Structure-Activity Relationships, and in Vivo Efficacy” (J Med Chem, 2019).
# Calls of active or inactive are those of the source. The rule behind the calls is not given here.
# Key:
# [1] = biological target: T1, Receptor-interacting serine/threonine-protein kinase 1 (Homo sapiens, UniProt Q13546); assay: Binding affinity to wild-type human partial length RIPK1 (M1 to K305 residues) expressed in bacterial expression system after 1 hr by quantitative PCR based KINOMEscan assay
# T1 sequence (Q13546 whole entry): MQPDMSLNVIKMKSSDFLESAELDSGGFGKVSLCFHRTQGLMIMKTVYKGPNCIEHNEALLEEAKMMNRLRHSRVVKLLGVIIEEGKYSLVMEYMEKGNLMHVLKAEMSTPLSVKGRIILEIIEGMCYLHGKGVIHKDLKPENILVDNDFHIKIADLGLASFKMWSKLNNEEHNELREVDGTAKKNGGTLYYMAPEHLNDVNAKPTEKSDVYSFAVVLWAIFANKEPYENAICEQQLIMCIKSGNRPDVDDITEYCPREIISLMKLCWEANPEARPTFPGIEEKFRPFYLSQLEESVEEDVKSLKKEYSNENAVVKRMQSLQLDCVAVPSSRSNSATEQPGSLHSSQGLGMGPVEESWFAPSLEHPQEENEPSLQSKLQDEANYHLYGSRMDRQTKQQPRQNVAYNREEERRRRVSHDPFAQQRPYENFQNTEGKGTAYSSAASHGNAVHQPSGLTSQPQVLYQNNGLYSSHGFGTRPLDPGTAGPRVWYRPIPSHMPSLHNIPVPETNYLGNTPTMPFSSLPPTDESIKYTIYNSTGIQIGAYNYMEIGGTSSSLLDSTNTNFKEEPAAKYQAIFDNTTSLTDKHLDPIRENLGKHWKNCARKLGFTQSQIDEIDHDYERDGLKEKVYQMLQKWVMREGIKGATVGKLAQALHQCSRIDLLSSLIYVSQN
# Method in brief: (§1)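 KINOMEscan competition binding. Bound kinase eluted with 0.5 μM nonbiotinylated ligand for 30 min and quantified by qPCR. Duplicates averaged.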
# [2] = biological target: Receptor-interacting serine/threonine-protein kinase 3 (Homo sapiens, UniProt Q9Y572); assay: Binding affinity to wild-type human partial length RIPK3 (M1 to Q307 residues) expressed in bacterial expression system after 1 hr by quantitative PCR based KINOMEscan assay; method in brief: as §1
# Homo sapiens = species: Homo sapiens; assay: Selectivity ratio of Kd for human partial length RIPK1 (M1 to K305 residues) expressed in bacterial expression system to Kd for wild-type human partial length RIPK3 (M1 to Q307 residues) expressed in bacterial expression system
# [3] = Cytotoxicity against human HT-29 cells measured after 12 hrs by CellTiter-Glo Luminescent assay; type: cell-based
# HT-29 = assay: Anti-necroptotic activity in human HT-29 cells assessed as inhibition of […]/SM-164/Z-VAD-fmk-induced necroptosis measured after 16 hrs by celltiter-glo luminescent cell viability assay; details: HT-29, 16 h
# Mus musculus [4] = assay: Protection against TNFalpha/Z-VAD-fmk-induced C57BL/6J mouse model of systemic inflammatory response syndrome assessed as increase in body temperature at 5 to 50 mg/kg, po administered via gavage 2 hrs prior to Z-VAD-fmk addition for 15 mins followed by TNFalpha stimulation for 1 hr and subsequent Z-VAD-fmk addition meaured up to 50 hrs post TNFalpha stimulation by electric thermometer; type: functional, organism-based
# Method in brief: (§2)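 Female C57BL/6 mice, fasted overnight, n=10 per group. Compound given by oral gavage at 5, 25 or 50 mg/kg 2 h before TNF. z-VAD-fmk 180 µg i.p., then 15 min later mTNF-α 400 µg/kg i.v. in endotoxin-free PBS, then a further 70 µg z-VAD-fmk i.p. 1 h later. Body temperature and survival followed, compared with vehicle by one-way ANOVA.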
# Mus musculus [5] = assay: Protection against TNFalpha/Z-VAD-fmk-induced C57BL/6J mouse model of systemic inflammatory response syndrome assessed as increase in mouse survial at 5 to 50 mg/kg, po administered via gavage 2 hrs prior to Z-VAD-fmk addition for 15 mins followed by TNFalpha stimulation for 1 hr and subsequent Z-VAD-fmk addition meaured up to 50 hrs post TNFalpha stimulation; type: functional, organism-based; method in brief: as §2
# Chain of Receptor-interacting serine/threonine-protein kinase 3 (Q9Y572 whole entry, the tested form may be a part): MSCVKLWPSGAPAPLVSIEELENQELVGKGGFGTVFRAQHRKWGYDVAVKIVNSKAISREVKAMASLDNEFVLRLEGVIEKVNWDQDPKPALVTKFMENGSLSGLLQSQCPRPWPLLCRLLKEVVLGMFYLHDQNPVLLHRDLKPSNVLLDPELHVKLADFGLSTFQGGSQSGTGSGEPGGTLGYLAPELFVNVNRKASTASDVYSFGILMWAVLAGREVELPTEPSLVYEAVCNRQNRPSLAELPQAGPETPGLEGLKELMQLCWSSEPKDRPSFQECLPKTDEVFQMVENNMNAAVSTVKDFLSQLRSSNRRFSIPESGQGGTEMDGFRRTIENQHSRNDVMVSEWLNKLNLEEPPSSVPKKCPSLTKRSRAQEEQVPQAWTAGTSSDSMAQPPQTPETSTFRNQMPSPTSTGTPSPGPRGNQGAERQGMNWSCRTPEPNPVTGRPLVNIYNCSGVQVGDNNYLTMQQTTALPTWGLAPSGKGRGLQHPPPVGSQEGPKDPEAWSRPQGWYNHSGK
Structure (SMILES),Kd [1] [nM],Kd [2] [nM],Ratio (Homo sapiens),CC50 at 12 h [3] [nM],EC50 (HT-29) [nM],Activity (Mus musculus [4]),Activity (Mus musculus [5])
CC(=O)c1cccc(NC(=O)Nc2cc(Oc3ccc4nc(NC(=O)C5CC5)sc4c3)ccc2F)c1,> 5000,53,> 94.3,> 50000,1000,–,–
COc1cccc(NC(=O)Nc2cc(Oc3ccc4nc(NC(=O)C5CC5)sc4c3)ccc2F)c1,3600,69,52.1,> 50000,1370,–,–
Cc1cccc(CC(=O)Nc2cc(Oc3ccc4nc(NC(=O)C5CC5)sc4c3)ccc2F)c1,320,33,–,> 50000,380,–,–
CCC(=O)Nc1nc2ccc(Oc3ccc(F)c(NC(=O)Cc4cccc(C(F)(F)F)c4)c3)c(C#N)c2s1,–,–,–,–,> 20000,–,–
O=C(Cc1cccc(C(F)(F)F)n1)Nc1cc(Oc2ccc3nc(NC(=O)C4CC4)sc3c2)ccc1F,220,280,–,> 50000,320,–,–
Cc1cccc(NC(=O)Nc2cc(Oc3ccc4nc(NC(=O)C5CC5)sc4c3)ccc2F)c1,2200,93,23.6,> 50000,580,–,–
N#Cc1c(Oc2ccc(F)c(NC(=O)Cc3ccccc3)c2)ccc2nc(NC(=O)C3CC3)sc12,–,–,–,–,> 20000,–,–
O=C(Cc1cccc(C(F)(F)F)c1Cl)Nc1cc(Oc2ccc3nc(NC(=O)C4CC4)sc3c2)ccc1F,–,–,–,–,> 20000,–,–
O=C(Cc1cccc(C(F)(F)F)c1)Nc1cc(Oc2ccc3nc(NC(=O)C4CC4)sc3c2)ccc1F,–,–,–,–,–,Active,Active
CCOC(=O)c1cccc(NC(=O)Nc2cc(Oc3ccc4nc(NC(=O)C5CC5)sc4c3)ccc2F)c1,> 5000,72,> 69.4,> 50000,7740,–,–
CCCCCCCCC(=O)Nc1nc2ccc(Oc3ccc(F)c(NC(=O)Cc4cccc(C(F)(F)F)c4)c3)c(C#N)c2s1,–,–,–,–,> 20000,–,–
N#Cc1c(Oc2ccc(F)c(NC(=O)c3cccc(C(F)(F)F)c3)c2)ccc2nc(NC(=O)C3CC3)sc12,–,–,–,–,> 20000,–,–
O=C(Cc1ccccn1)Nc1cc(Oc2ccc3nc(NC(=O)C4CC4)sc3c2)ccc1F,–,–,–,–,8300,–,–
N#Cc1c(Oc2ccc(F)c(NC(=O)Cc3cccc(C(F)(F)F)c3F)c2)ccc2nc(NC(=O)C3CC3)sc12,–,–,–,–,2030,–,–
O=C(Cc1cc(C(F)(F)F)cc(C(F)(F)F)c1)Nc1cc(Oc2ccc3nc(NC(=O)C4CC4)sc3c2)ccc1F,–,–,–,> 50000,9700,–,–
O=C(Nc1nc2ccc(Oc3ccc(F)c(NS(=O)(=O)c4cccc(C(F)(F)F)c4)c3)cc2s1)C1CC1,–,–,–,–,> 20000,–,–
O=C(Cc1cccc([N+](=O)[O-])c1)Nc1cc(Oc2ccc3nc(NC(=O)C4CC4)sc3c2)ccc1F,770,110,–,> 50000,610,–,–
O=C(CCc1cccc(C(F)(F)F)c1)Nc1cc(Oc2ccc3nc(NC(=O)C4CC4)sc3c2)ccc1F,510,790,–,> 50000,650,–,–

Structure (SMILES),Kd [1] [nM],Kd [2] [nM],Ratio (Homo sapiens),CC50 at 12 h [3] [nM],EC50 (HT-29) [nM],Activity (Mus musculus [4]),Activity (Mus musculus [5])
O=C(Cc1cccc(O)c1)Nc1cc(Oc2ccc3nc(NC(=O)C4CC4)sc3c2)ccc1F,–,–,–,–,> 20000,–,–
O=C(Cc1cccc(C(F)(F)F)c1F)Nc1cc(Oc2ccc3nc(NC(=O)C4CC4)sc3c2)ccc1F,510,99,–,> 50000,490,–,–
O=C(Nc1nc2ccc(Oc3ccc(F)c(NCc4ccc5c(c4)OCO5)c3)cc2s1)C1CC1,–,–,–,–,> 20000,–,–
O=C(Cc1ccc(F)c(C(F)(F)F)c1)Nc1cc(Oc2ccc3nc(NC(=O)C4CC4)sc3c2)ccc1F,590,130,–,> 50000,400,–,–
Cn1cc(CC(=O)Nc2cc(Oc3ccc4nc(NC(=O)C5CC5)sc4c3)ccc2F)c2ccccc21,4800,1400,–,> 50000,3810,–,–
COc1cccc(CC(=O)Nc2cc(Oc3ccc4nc(NC(=O)C5CC5)sc4c3)ccc2F)c1,240,55,–,> 50000,330,–,–
O=C(Nc1nc2ccc(Oc3ccc(F)c(NCc4cccc(C(F)(F)F)c4)c3)cc2s1)C1CC1,–,–,–,–,> 20000,–,–
Cc1ccc(CC(=O)Nc2cc(Oc3ccc4nc(NC(=O)C5CC5)sc4c3)ccc2F)cc1C,1200,72,–,> 50000,1670,–,–
N#Cc1c(Oc2ccc(F)c(NC(=O)Cc3ccc([N+](=O)[O-])cc3)c2)ccc2nc(NC(=O)C3CC3)sc12,–,–,–,–,> 20000,–,–
O=C(Cc1ccccc1C(F)(F)F)Nc1cc(Oc2ccc3nc(NC(=O)C4CC4)sc3c2)ccc1F,–,–,–,–,11400,–,–
N#Cc1c(Oc2ccc(F)c(NC(=O)Cc3cccc(C(F)(F)F)c3)c2)ccc2nc(NC(=O)c3ccccc3)sc12,–,–,–,–,> 20000,–,–
O=C(Cc1cccc(OC(F)(F)F)c1)Nc1cc(Oc2ccc3nc(NC(=O)C4CC4)sc3c2)ccc1F,49,120,–,> 50000,60,–,–
O=C(Cc1ccc2c(c1)OCO2)Nc1cc(Oc2ccc3nc(NC(=O)C4CC4)sc3c2)ccc1F,1100,81,13,> 50000,2320,–,–
N#Cc1cccc(CC(=O)Nc2cc(Oc3ccc4nc(NC(=O)C5CC5)sc4c3)ccc2F)c1,780,120,–,> 50000,1290,–,–
N#Cc1c(Oc2ccc(F)c(NC(=O)Cc3cccc(F)c3)c2)ccc2nc(NC(=O)C3CC3)sc12,–,–,–,–,> 20000,–,–
N#Cc1c(Oc2ccc(F)c(NC(=O)Cc3cccc(C(F)(F)F)c3)c2)ccc2nc(NC(=O)OCc3ccccc3)sc12,–,–,–,–,> 20000,–,–
O=C(Nc1nc2ccc(Oc3ccc(F)c(NC(=O)C4(c5cccc(C(F)(F)F)c5)CC4)c3)cc2s1)C1CC1,–,–,–,> 50000,> 20000,–,–
